MrgX1 allo act = positive allosteric modulators of MrgX1, primary screen, HEK293 cells, Fluo-4 calcium flux. actives 0.63% (n = 310,000). AID 588675, 2011. B-score at 10 µM. FDSS; hits give high values;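 active = plate-corrected calcium response at least 3 library SD above typical, normal starting fluorescence, not activating the receptor alone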;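 also: compound read alongside a low EC10 to EC30 dose of BAM8-22 agonist; peak minus trough fluorescence over baseline measured at the second addition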
Target sequence (Q96LB2 whole entry, looked up): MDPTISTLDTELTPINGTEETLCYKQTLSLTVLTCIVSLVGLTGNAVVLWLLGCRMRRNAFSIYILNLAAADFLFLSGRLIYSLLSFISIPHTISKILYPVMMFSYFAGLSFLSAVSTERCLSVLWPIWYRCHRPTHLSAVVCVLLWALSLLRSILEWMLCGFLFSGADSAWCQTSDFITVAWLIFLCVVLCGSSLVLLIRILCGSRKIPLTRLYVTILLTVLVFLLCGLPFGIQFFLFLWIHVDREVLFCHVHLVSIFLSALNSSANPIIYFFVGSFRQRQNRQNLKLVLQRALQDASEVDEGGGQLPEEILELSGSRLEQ
RGS4 inh = RGS4 inhibitors, primary screen, cell-based, HEK293 M3R inducible RGS4, calcium flux; Fluo-4 calcium flux; hits give high values; triggered by carbachol at its EC20; B-score at 10 µM; actives 0.45% (n = 310,000);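 active = B-score, a plate-corrected calcium signal, over three deviations above library mean, with baseline fluorescence within five deviations of library mean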;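 also: RGS4 expression induced by doxycycline in cells with stable M3 receptor; B-score is computed from the integrated fluorescence ratio over baseline after carbachol; higher B-score means a larger calcium signal and so more RGS4 inhibition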
Target sequence (P49798 whole entry, looked up): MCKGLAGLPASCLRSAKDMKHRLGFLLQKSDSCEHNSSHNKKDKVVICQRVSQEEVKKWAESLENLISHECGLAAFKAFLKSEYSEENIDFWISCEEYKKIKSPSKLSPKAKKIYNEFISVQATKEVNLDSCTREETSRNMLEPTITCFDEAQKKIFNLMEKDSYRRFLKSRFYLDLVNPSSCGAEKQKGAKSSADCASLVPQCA
MrgX1 antagonist = antagonists of human MrgX1 receptor, primary screen, HEK293 cells, Fluo-4 calcium flux | B-score at 10 µM | actives 1.3% (n = 310,000) | AID 588676, 2011 | BAM8-22 antagonism; hits give low values | Mas-related G-protein coupled receptor member X1 (Homo sapiens), Q96LB2;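 active = calcium-response B-score plate-corrected more than 3 library SD below zero, starting fluorescence within 5 deviations, no agonist response on first addition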;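 also: peak minus trough fluorescence over baseline after final BAM8-22 challenge near maximal dose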
MrgX1 ag = agonists of human MrgX1 receptor, primary screen, HEK293 cells, Fluo-4 calcium flux; Mas-related G-protein coupled receptor member X1 (Homo sapiens), Q96LB2; Fluo-4 calcium fluorescence, agonist mode; hits give high values; B-score at 10 µM; actives 0.44% (n = 310,000);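 active = calcium response B-score plate-corrected fluorescence ratio at least 3 library SD, with starting fluorescence B-score inside 5 SD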
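Material: HEK293 cells stably expressing human MrgX1 receptor | Quantity: 15,000 cells per well | Times: Cells plated overnight, dye loaded 0.5 h 37 °C, 0.5 h room temperature | Measured by: Kinetic Fluo-4 NW fluorescence of intracellular calcium | Control set: Positive and negative controls per plate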
RGS4 act = RGS4 potentiators or activators, primary screen, cell-based, HEK293 M3R inducible RGS4, calcium flux | AID 463111, 2010 | actives 0.92% (n = 310,000) | B-score at 10 µM | carbachol calcium flux Fluo4; hits give low values;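 active = B-score of the integrated calcium signal more than 4 SD below the library mean, with starting fluorescence not abnormally high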;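 also: negative B-score means reduced calcium response which marks RGS4 activation or potentiation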
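System – HEK293 FlpIn-TREx cells, stable M3R, doxycycline-inducible RGS4 · Reagent – ECmax carbachol challenge · Times – compound preincubation 20 min at room temperature before agonist · Technique – Fluo4 fluorescence kinetic imaging of calcium · Measure – B score of integrated Fluo4 ratio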
MrgX1 ant reconf = MrgX1 receptor antagonists, duplicate retest, confirmation, HEK293 cells, Fluo-4 calcium flux; remaining BAM8-22 calcium response % of control (hits give low values), % at 10 µM; AID 602420, 2012; actives 19% (n = 2,300); BAM8-22 calcium flux; hits give low values; shares compounds with MrgX1 antagonist;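 active = remaining agonist calcium response no higher than 100% minus 3 SD of agonist-only control wells, with starting fluorescence near control levels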;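 also: agonist BAM8-22 given at a near maximal EC90 to ECmax level; peak minus minimum fluorescence divided by baseline after agonist addition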
HEK293 Ca flux = nonspecific calcium signal in parental HEK293, confirmation, counter-screen for MrgX1 antagonist project, parental HEK293 cells, Fluo-4 calcium flux | shares compounds with MrgX1 antagonist | Fluo-4 calcium fluorescence, FDSS | fluorescence ratio F(max-min)/F0 at 10 µM | actives 2% (n = 4,000) | AID 624111, 2012;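 active = duplicate-averaged calcium fluorescence ratio at least three times the standard deviation of buffer wells, a nonspecific response in parental cells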
HEK293 Ca counter = calcium response in parental HEK293 cells, primary screen, counter-screen for MrgX1 allosteric activator project, cell-based, Fluo-4 calcium flux, duplicate; AID 624114, 2012; shares compounds with MrgX1 antagonist; actives 0.4% (n = 4,000); fluorescence ratio F(max-min)/F0 at 10 µM; Fluo-4 fluorescence ratio; hits give high values;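 active = calcium fluorescence ratio, averaged over duplicates, at least 3 SD of the buffer-well ratio, meaning a nonspecific response in receptor-free cells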;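 also: untransfected parental HEK293 lacking MrgX1 used as counterscreen for MrgX1 allosteric activators; fluorescence change taken during the second addition on a kinetic imager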
HEK293 Ca cntr2 = calcium response in parental HEK293 cells, primary screen, counter-screen for MrgX1 agonist project, cell-based, Fluo-4 calcium flux, duplicate, agonist mode; shares compounds with MrgX1 antagonist; Fluo-4 calcium fluorescence (FDSS); hits give high values; fluorescence ratio F(max-min)/F0 at 10 µM; actives 8.7% (n = 4,000); AID 624115, 2012;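 active = calcium fluorescence ratio at least three times the spread of buffer wells, meaning a non-specific response in parental cells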
* marks the source's active call; other numbers are inactive results; i = inactive; x = no result given. Rows were chosen to be rich in hits. Some 3.5% of all compounds tested hit in one or more screens of this group.

SMILES	MrgX1 allo act	RGS4 inh	MrgX1 antagonist	MrgX1 ag	RGS4 act	MrgX1 ant reconf	HEK293 Ca flux	HEK293 Ca counter	HEK293 Ca cntr2
CN1c2ccccc2Oc2nnc(Cl)cc21	i	i	i	i	i	x	x	x	x
NC(=O)c1cc2ccncc2c2ccccc12	i	i	i	i	i	x	x	x	x
CCCCCCCCCCOC(=O)Cn1c(COc2ccccc2)[n+](C)c2ccccc21	i	i	-9.99*	i	-9.26*	i	i	i	i
COc1ccc(C#Cc2c(-c3ccsc3)oc3ccc(-c4cc(OC)c(OC)c(OC)c4)cc23)cc1	i	i	i	i	i	x	x	x	x
Cc1onc(-c2c(F)cccc2Cl)c1C(=O)Nc1nccs1	i	i	-4.62*	i	i	i	i	i	i
COCCNc1oc(/C=C/c2ccc(F)cc2)nc1S(=O)(=O)c1ccccc1	i	i	i	i	i	x	x	x	x
COc1cc(SC)ccc1C(=O)OCC(=O)N1CCN(C(C)=O)CC1	i	i	i	i	i	x	x	x	x
COc1ccccc1NC(=O)C1CCCN(S(=O)(=O)c2ccccc2)C1 (centres undefined)	i	i	i	i	i	x	x	x	x
COc1cccc(Nc2nc(NCC3CCCO3)c3ccccc3n2)c1 (centres undefined)	i	i	-6.1*	i	i	20.4%*	i	i	i
Cc1cccc(N=C2NC(=O)S/C2=C\c2ccco2)c1	i	i	i	i	i	x	x	x	x
COC(=O)[C@]1(C)N[C@H](c2ccc(SC3CCCCC3)cc2)[C@@H]2C(=O)N(C)C(=O)[C@@H]21	i	i	-7.92*	i	i	i	i	i	i
COc1ccccc1CNC(=O)COc1cc2c(c3oc(=O)cc(C)c13)CCC(C)(C)O2	i	i	-7.58*	i	i	62.3%*	i	i	i
CCOc1ccc2ccccc2c1CNCCc1ccc(S(N)(=O)=O)cc1	i	i	-4.78*	i	i	54.5%*	i	i	i
CCS(=O)(=O)c1nc(S(=O)(=O)c2ccc(Cl)cc2)c(NCCN2CCOCC2)s1	i	i	i	i	i	x	x	x	x
CCCNC(=O)CN1C(=O)NC(CCSC)C1=O (centres undefined)	i	i	i	i	i	x	x	x	x
O=C(Nc1sc(-c2ccccc2)cc1C(=O)O)c1ccccc1	i	i	i	i	i	x	x	x	x
COc1ccc(-c2csc(NC(=O)Cc3cc(OC)c(OC)c(OC)c3)n2)cc1OC	i	i	i	i	i	x	x	x	x
COc1cc(NS(C)(=O)=O)ccc1Nc1c2ccccc2nc2ccccc12	i	x	-6.74*	i	x	i	i	i	i
Cc1cc(C)c(NC(=O)c2ccc(CN3CCc4ccccc4C3)cc2)c(C)c1	i	i	i	i	i	x	x	x	x
CN(C)S(=O)(=O)c1ccc2c(c1)C(CC(=O)O)OC2=O (centres undefined)	i	i	-4.54*	i	i	i	i	i	i
Cc1ccccc1-c1nc2sc3c(c2c(=O)o1)CCC3	i	i	i	i	i	x	x	x	x
COc1cccc(NC(=O)COC(=O)CCCC2=NS(=O)(=O)c3ccccc3N2)c1	i	i	i	i	i	x	x	x	x
COc1cc(C(=O)Oc2ccccc2)ccc1OCc1c(C)noc1C	i	i	-5.96*	i	i	i	i	i	i
COc1ccc(Cl)cc1NS(=O)(=O)c1c(C)[nH]c(=O)[nH]c1=O	i	i	i	i	i	x	x	x	x
O=C1CC(C(=O)Nc2nccs2)C(c2ccccc2)O1 (centres undefined)	i	i	-6.3*	i	i	i	i	i	i
SMILES	MrgX1 allo act	RGS4 inh	MrgX1 antagonist	MrgX1 ag	RGS4 act	MrgX1 ant reconf	HEK293 Ca flux	HEK293 Ca counter	HEK293 Ca cntr2
COc1cc(NC(=O)C2CSC3(C)CCC(=O)N23)c(OC)cc1Cl (centres undefined)	i	i	-7.85*	i	i	82.8%*	i	i	i
CCOC(=O)c1c(CSC(=N)N)n(-c2ccccc2)c2cc(Br)c(OC(C)=O)cc12	i	i	i	i	i	x	x	x	x
COc1cccc(/C=N/NC(=O)C(C)Cn2cnc3ccccc32)c1 (centres undefined)	i	i	i	i	i	x	x	x	x
CCOC(=O)CSc1ncc(-c2ccc([N+](=O)[O-])cc2)[nH]1	i	i	i	i	i	x	x	x	x
O=C(Nc1ccncc1)c1cncc(Br)c1	i	i	-5.45*	i	i	i	i	i	i
Nc1nonc1-c1noc(N2CCCCC2)n1	i	i	-5.52*	i	i	84.8%*	i	i	i
COC(=O)Oc1cncc(C(=O)O)c1	i	i	-5.15*	i	i	i	i	i	i
CS(=O)(=O)N(Cc1ccc(C(=O)N2CCc3ccccc3C2)cc1)c1ccccc1	i	i	-7.53*	i	i	i	i	i	i
Cc1ccc2nc(-c3ccc(NC(=O)CSc4ccccc4)cc3)[nH]c2c1	i	i	-5.26*	i	i	i	i	i	i
COC(=O)c1ccccc1NC(=O)CN(c1ccc(C)cc1)S(C)(=O)=O	i	i	i	i	i	x	x	x	x
Cc1c(OC(C)C(=O)NCC2CCC(C(=O)O)CC2)ccc2c3c(c(=O)oc12)CCCC3 (centres undefined)	i	i	i	i	i	x	x	x	x
